Compound activity: PubChem BioAssay, Broad Institute
N-glyco inh = increase of ERlucT glycosylation luciferase signal, primary screen, N-linked glycosylation inhibitor project, D54 ERlucT cells, luminescence, set 2; D54 ERlucT glycosylation luciferase reporter, 24 h; percent of 100 nM tunicamycin response; reporter increase, % at 12.5 µM; 360,000 tested, 0.23% active;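 active means mean luciferase reporter signal, scaled so untreated is 0 and the glycosylation-blocking control 100, at or above a set limit in every replicate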;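 further: luciferase carries N-glycosylation sites so blocking glycosylation raises the light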
CaV13 FRET inh = Disruptors of the CACNA1D IQ motif to Ca2+-dependent inactivation inhibitor domain association, primary screening, Förster resonance energy transfer in intact living …; HEK cells, CFP/YFP FRET ICDI-IQ, plate reader, 10 min; percent FRET-ratio fall versus neutral wells; inhibition, % at 12.3 µM; 340,000 tested, 0.098% active; AID 743397;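 active means mean replicate inhibition of at least 30% and at least 1% of replicates passing that level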
HSF1 activator = HSF-1 activators, primary screen, NIH3T3-HGL cells, MG132 stress, luminescence, single point; NIH3T3-HGL HSF-1 luciferase reporter, 8 h; 100% = twice DMSO control signal; activation, % at 9 µM; 300,000 tested, 1.7% active; AID 504408, 2011;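 active means mean replicate activation of at least 50% with a set share of replicates each reaching 50%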
PfHsp90 set2 = growth inhibition of PfHsp90-expressing yeast, primary screen, antimalarial PfHsp90 inhibitor project, S. cerevisiae, BacTiter-Glo luminescence, single point, set 2; BacTiter-Glo ATP, 48 h; yeast lacking PDR1 and PDR3 efflux regulators; inhibition, % at 9.4 µM; 310,000 tested, 0.32% active;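 active means every replicate shows inhibition above about 80%, whatever the replicate mean, limit read from the data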
T cruzi inh = inhibitors of intracellular T. cruzi growth, primary screen, luminescence, NIH3T3 host cells; T. cruzi beta-gal in NIH3T3, 90 h; inhibition, % (test concentration not listed); 300,000 tested, 1.4% active;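 active means mean inhibition across valid replicates above about 55%, limit read from the data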;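 further: signal also drops with host cell toxicity which is not excluded here; higher percent means less beta-gal luminescence so fewer parasites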
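System: mouse NIH/3T3 fibroblasts infected with β-gal-expressing T. cruzi Tulahuen C4 / Input: NIH/3T3 cells, 5,000 per well / Buffer or medium: Low-serum DMEM with 2% FBS / Probe or stimulus: 5000 reporter trypomastigotes per well / Schedule: ≥90 h infection period, 3 h prior cell attachment / Measured by: GalScreen luminescence, 60 min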
PvdQ acylase = P. aeruginosa PvdQ acylase inhibitors, primary screen, biochemical, fluorescence, plate reader and imaging, single point; 340,000 tested, 0.063% active; purified PvdQ acylase; PvdQ acylase [Pseudomonas aeruginosa LESB58]; inhibition, % at 10 µM; in the data active means inhibition above about 30%, passing the limit was not always enough
Of the large screens only hits and unclear results are named; the others gave an inactive call. In the library only some 3% were active in any assay of this set; here they are far more common.

COc1cc2c(cc1OC)C(c1cccs1)N(C(=S)NC(C)C)CC2 (stereo not given)	N-glyco inh 44.7, HSF1 activator 90.6
O=C(N/N=C\c1ccc(-c2ccc([N+](=O)[O-])cc2)o1)C1COc2ccccc2O1 (stereo not given)	T cruzi inh 59.3
O=C(O)c1ccccc1Nc1cc(Cl)c2nonc2c1[N+](=O)[O-]	none
CC(C)C[C@H](NC(=O)CC[C@H]1O[C@@H](n2ccc(=O)[nH]c2=O)[C@H](O)[C@@H]1O)C(=O)O	none (no result: HSF1 activator, PfHsp90 set2, T cruzi inh, PvdQ acylase)
CCCCNC(=O)C[C@H]1C[C@@]2(C(=O)OC)C(=C[C@H](C3CCCC3)O[C@@H]2C)N(Cc2ccccc2)C1=O	none (no result: N-glyco inh, HSF1 activator, PfHsp90 set2, T cruzi inh, PvdQ acylase)
Cc1csc(NC(=O)CSc2nnc(CCNC(=O)c3cccs3)n2C)n1	none
Nc1ccc(N2CCCCC2)cc1N1CCCCC1	T cruzi inh 62
CCOC(=O)c1ccc(N=c2sc(C(=O)OC)cc(=O)n2-c2ccc(C(=O)OCC)cc2)cc1	N-glyco inh inconclusive, HSF1 activator 105
O=C(O)c1cnn(-c2nc(-c3cccc(F)c3)cs2)c1C(F)(F)F	none
C#CCNC(=O)C[C@H]1C[C@@]2(C(=O)OC)C(=C[C@H](COCc3ccccc3)O[C@@H]2C)N(CCC2=CCCCC2)C1=O	none (no result: N-glyco inh, HSF1 activator, PfHsp90 set2, T cruzi inh, PvdQ acylase)
CS(=O)(=O)N(CC(=O)Nc1c(F)cccc1F)c1ccc(C23CC4CC(CC(C4)C2)C3)cc1	T cruzi inh 69.6 (no result: CaV13 FRET inh)
O=C(N/N=C(\c1ccccc1)c1cccnc1)c1ccc(O)cc1	none
COCCNC(=O)Cn1cnc2c1c(=O)n(C)c(=O)n2C	HSF1 activator 56
O=C(NC(Nc1cc(C(F)(F)F)ccc1Cl)C(=O)c1ccccc1)c1ccccc1 (stereo not given)	T cruzi inh 58 (no result: PfHsp90 set2)
Cc1ccc(Sc2nnc(Cc3ccccc3)c3ccccc23)cc1	T cruzi inh 62 (no result: PfHsp90 set2)
CN(C)CCNc1c2c(c(C#N)c3nc4ccccc4n13)CCCC2	T cruzi inh 62
CC(=O)Nc1cccc(N(C)S(C)(=O)=O)c1	none
Cn1c(-c2ccc(F)cc2)cnc1NCc1cc2c(cc1[N+](=O)[O-])OCO2	none
COc1ccc(/C=C/CN2CCCC(CCC(=O)NCc3ccc(F)c(F)c3)C2)cc1 (stereo not given)	T cruzi inh 67.9 (no result: HSF1 activator)
COCCC(=O)N1CCCC(CCC(=O)NCc2ccc(F)c(F)c2)C1 (stereo not given)	none
O=C(NCCc1ccncc1)Nc1ccccc1	none
Cc1c(NC(=O)c2ccc(C(C)(C)C)cc2)cccc1[N+](=O)[O-]	HSF1 activator 72
c1ccc(Cc2c[nH]c3ccccc23)cc1	none
C=CCn1cccc(C(=O)Nc2ccc(C)c(C)c2)c1=O	none
O=C(Cn1nnc(-c2ccccc2)n1)c1ccccc1	none
CC(C)C(NC=C1C(=O)OC(C)(C)OC1=O)C(=O)O (stereo not given)	none
Cc1ccccc1-c1nc2cc(NC(=O)C3CC3)ccc2o1	HSF1 activator 91
O=C(c1cc2nc(-c3ccc(F)cc3)cc(C(F)(F)F)n2n1)N1CCCCC1c1cccnc1 (stereo not given)	T cruzi inh 94.9 (no result: PfHsp90 set2)
Cc1cccc(OCCCCCn2ccnc2)c1	T cruzi inh 57
O=C(Nc1cnn(C23CC4CC(CC(C4)C2)C3)c1)c1cc(-c2ccccc2)on1	T cruzi inh 61
Cc1ccc2nc3n(c(=O)c2c1)-c1ccccc1C(=O)NC3CC(C)C (stereo not given)	none (no result: N-glyco inh, HSF1 activator, PfHsp90 set2, T cruzi inh, PvdQ acylase)
O=C1CC(=Nc2ccc([N+](=O)[O-])cc2)NN1c1c(Cl)cc(Cl)cc1Cl	none (no result: HSF1 activator, PfHsp90 set2, T cruzi inh, PvdQ acylase)
COc1ccc(C2c3[nH]c4ccccc4c3CCN2Cc2cccn2-c2ncccn2)cc1C (stereo not given)	T cruzi inh 79.0
CC(C)(C)c1ccc(C(=O)N2CCC2(C)C(=O)NCCC#N)cc1 (stereo not given)	none (no result: HSF1 activator, PfHsp90 set2, T cruzi inh, PvdQ acylase)
COCc1ccc(CN2CCCC(CCC(=O)NCc3cccc(OC)c3)C2)o1 (stereo not given)	T cruzi inh 59.1 (no result: HSF1 activator)
